From ChEMBL document CHEMBL1130330, “Synthesis of gonadotropin-releasing hormone III analogs. Structure-antitumor activity relationships” (1997)
Square brackets hold non-standard residues; d marks the D form. Peptide text beside a SMILES is read from it. pGlu = O=C1CC[C@@H](C(=O)O)N1

Tests used:
[1] = species: Homo sapiens; assay: (§1) The concentration to inhibit colony formation of MCF-7 human tumor cell lines; assay type: functional, MCF7
In short: (§2)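 Clonogenic assay on human tumor cell lines, with each peptide at 50 (unit as printed). Colony formation reflects cell survival. Results are given as % inhibition of colony formation relative to untreated controls, mean ± deviation.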

[2] = test system: Ishikawa; assay: The concentration to inhibit colony formation of Ishikawa human tumor cell lines; assay type: functional; in short: as §2
[3] = test system: MCF7; assay: The concentration to inhibit cell proliferation of MCF-7 human tumor cell lines; assay type: functional
In short: (§3)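 Cell proliferation assay with peptide treatment. Cells are released from Petri dishes by trypsinization and counted directly. Results are expressed as percentage of control values.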

[4] = test system: MCF7; assay: The concentration to inhibit cell proliferation of MCF-7 human tumor cell lines using the sulforhodamine B assay; assay type: functional
In short: (§4)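 Sulforhodamine B assay with each peptide at 50 (unit as printed). Dye bound to cells is quantified spectrophotometrically. Results are expressed as % inhibition relative to control, mean ± deviation.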

[5] = test system: MDA-MB-231; assay: The concentration to inhibit cell proliferation of MDA-MB-231 human tumor cell lines; assay type: functional; in short: as §3
[6] = test system: MDA-MB-231; assay: The concentration to inhibit cell proliferation of MDA-MB-231 human tumor cell lines using the sulforhodamine B assay; assay type: functional; in short: as §4
[7] = test system: MDA-MB-231; assay: The concentration to inhibit colony formation of MDA-MB-231 human tumor cell lines; assay type: functional; in short: as §2
[8] = test system: LNCaP; assay: The concentration to inhibit cell proliferation of LNCaP human tumor cell lines; assay type: functional
[9] = test system: LNCaP; assay: The concentration to inhibit cell proliferation of LNCaP human tumor cell lines using the sulforhodamine B assay; assay type: functional; in short: as §4
[10] = test system: MCF7; assay: as §1; assay type: functional; in short: as §2
[11] = test system: PC-3; assay: The concentration to inhibit cell proliferation of PC3 human tumor cell lines; assay type: functional; in short: as §3
[12] = test system: PC-3; assay: The concentration to inhibit cell proliferation of PC3 human tumor cell lines using the sulforhodamine B assay; assay type: functional; in short: as §4
[13] = test system: PC-3; assay: The concentration to inhibit colony formation of PC3 human tumor cell lines; assay type: functional; in short: as §2

| Structure (SMILES) | Inhibition [1] [%] | Inhibition [2] [%] | Inhibition [3] [%] | Inhibition [4] [%] | Inhibition [5] [%] | Inhibition [6] [%] | Inhibition [7] [%] | Inhibition [8] [%] | Inhibition [9] [%] | Inhibition [10] [%] | Inhibition [11] [%] | Inhibition [12] [%] | Inhibition [13] [%] |
| --- | --- | --- | --- | --- | --- | --- | --- | --- | --- | --- | --- | --- | --- |
| NCCCC[C@H](NC(=O)[C@H](Cc1c[nH]c2ccccc12)NC(=O)[C@H](CC(=O)O)NC(=O)[C@H](Cc1c[nH]cn1)NC(=O)[C@H](CO)NC(=O)[C@H](Cc1c[nH]c2ccccc12)NC(=O)[C@H](Cc1c[nH]cn1)NC(=O)[C@@H]1CCC(=O)N1)C(=O)N1CCC[C@H]1C(=O)NCC(N)=O | 18 | 18 | 18 | 20 | 18 | 19 | 44 | 32 | 40 | 45 | 14 | 12 | 21 |
| NCCCC[C@H](NC(=O)[C@H](Cc1ccccc1)NC(=O)[C@H](CC(=O)O)NC(=O)[C@H](Cc1c[nH]cn1)NC(=O)[C@H](CO)NC(=O)[C@H](Cc1c[nH]c2ccccc12)NC(=O)[C@H](Cc1c[nH]cn1)NC(=O)[C@@H]1CCC(=O)N1)C(=O)N1CCC[C@H]1C(=O)NCC(N)=O |  |  |  |  |  |  | 21 |  |  | 26 |  |  |  |
| NCCCC[C@H](NC(=O)[C@H](Cc1c[nH]c2ccccc12)NC(=O)[C@H](CC(=O)O)NC(=O)[C@H](Cc1c[nH]cn1)NC(=O)[C@H](CO)NC(=O)[C@H](Cc1c[nH]c2ccccc12)NC(=O)[C@H](Cc1c[nH]cn1)NC(=O)[C@@H]1CCC(=O)N1)C(=O)N1CC=C[C@H]1C(=O)NCC(N)=O |  | 21 |  | 19 |  | 18 | 42 |  |  | 42 |  | 14 | 19 |
| C[C@@H](NC(=O)[C@@H]1CCCN1C(=O)[C@H](CCCCN)NC(=O)[C@H](Cc1c[nH]c2ccccc12)NC(=O)[C@H](CC(=O)O)NC(=O)[C@H](Cc1c[nH]cn1)NC(=O)[C@H](CO)NC(=O)[C@H](Cc1c[nH]c2ccccc12)NC(=O)[C@H](Cc1c[nH]cn1)NC(=O)[C@@H]1CCC(=O)N1)C(N)=O |  | 6 |  | 8 |  | 8 | 15 |  |  | 4 |  | 2 | 3 |
| NCCCC[C@H](NC(=O)[C@H](Cc1cn(C=O)c2ccccc12)NC(=O)[C@H](CC(=O)O)NC(=O)[C@H](Cc1c[nH]cn1)NC(=O)[C@H](CO)NC(=O)[C@H](Cc1cn(C=O)c2ccccc12)NC(=O)[C@H](Cc1c[nH]cn1)NC(=O)[C@@H]1CCC(=O)N1)C(=O)N1CC=C[C@H]1C(=O)NCC(N)=O |  | 24 |  |  |  |  | 32 |  |  | 31 |  |  | 20 |
| CC(C)C[C@H](NC(=O)CNC(=O)[C@H](Cc1ccc(O)cc1)NC(=O)[C@H](CO)NC(=O)[C@H](Cc1c[nH]c2ccccc12)NC(=O)[C@H](Cc1c[nH]cn1)NC(=O)[C@@H]1CCC(=O)N1)C(=O)N[C@@H](CCCN=C(N)N)C(=O)N1CCC[C@H]1C(=O)NCC(N)=O |  | 17 |  |  |  |  | 29 |  |  | 27 |  |  | 15 |
| NC(=O)CNC(=O)[C@@H]1CCCN1C(=O)[C@@H]1CCCCNC(=O)C[C@H](NC(=O)[C@H](Cc2c[nH]cn2)NC(=O)[C@H](CO)NC(=O)[C@H](Cc2c[nH]c3ccccc23)NC(=O)[C@H](Cc2c[nH]cn2)NC(=O)[C@@H]2CCC(=O)N2)C(=O)N[C@@H](Cc2c[nH]c3ccccc23)C(=O)N1 |  | 16 |  | 20 |  | 16 | 27 |  |  | 44 |  | 11 | 18 |
| NCCCC[C@H](NC(=O)[C@H](Cc1c[nH]c2ccccc12)NC(=O)[C@H](Cc1c[nH]cn1)NC(=O)[C@@H]1CCC(=O)N1)C(=O)N[C@@H](Cc1c[nH]cn1)C(=O)N[C@@H](CC(=O)O)C(=O)N[C@@H](Cc1c[nH]c2ccccc12)C(=O)N[C@@H](CCCCN)C(=O)N1CCC[C@H]1C(=O)NCC(N)=O |  | 21 |  |  |  |  | 35 |  |  | 40 |  |  | 15 |
| CC(=O)NCCCC[C@H](NC(=O)[C@H](Cc1c[nH]c2ccccc12)NC(=O)[C@H](Cc1c[nH]cn1)NC(=O)[C@@H]1CCC(=O)N1)C(=O)N[C@@H](Cc1c[nH]cn1)C(=O)N[C@@H](CC(=O)O)C(=O)N[C@@H](Cc1c[nH]c2ccccc12)C(=O)N[C@@H](CCCCN)C(=O)N1CCC[C@H]1C(=O)NCC(N)=O |  | 14 |  |  |  |  | 42 |  |  | 52 |  |  | 12 |
| NCCCC[C@H](NC(=O)[C@H](Cc1c[nH]c2ccccc12)NC(=O)[C@H](CCC(=O)O)NC(=O)[C@H](Cc1c[nH]cn1)NC(=O)[C@H](CO)NC(=O)[C@H](Cc1c[nH]c2ccccc12)NC(=O)[C@H](Cc1c[nH]cn1)NC(=O)[C@@H]1CCC(=O)N1)C(=O)N1CCC[C@H]1C(=O)NCC(N)=O |  | 5 |  | 17 |  | 27 | 25 |  |  | 44 |  | 12 | 20 |
| NCCCC[C@H](NC(=O)[C@H](CO)NC(=O)[C@H](Cc1c[nH]c2ccccc12)NC(=O)[C@H](Cc1c[nH]cn1)NC(=O)[C@@H]1CCC(=O)N1)C(=O)N[C@H]1CC(=O)NCCCC[C@@H](C(=O)N2CCC[C@H]2C(=O)NCC(N)=O)NC(=O)[C@H](Cc2c[nH]c3ccccc23)NC1=O |  | 13 |  | 19 |  | 21 | 27 |  |  | 44 |  | 16 | 11 |
| NCCCC[C@H](NC(=O)[C@H](CO)NC(=O)[C@H](Cc1c[nH]c2ccccc12)NC(=O)[C@H](Cc1c[nH]cn1)NC(=O)[C@@H]1CCC(=O)N1)C(=O)N[C@@H](CC(=O)O)C(=O)N[C@@H](Cc1c[nH]c2ccccc12)C(=O)N[C@@H](CCCCN)C(=O)N1CCC[C@H]1C(=O)NCC(N)=O |  | 6 |  | 4 |  | 2 | 4 |  |  | 5 |  |  | 0 |
| CCNC(=O)[C@@H]1CCCN1C(=O)[C@H](CCCCN)NC(=O)[C@H](Cc1c[nH]c2ccccc12)NC(=O)[C@H](CC(=O)O)NC(=O)[C@H](Cc1c[nH]cn1)NC(=O)[C@H](CO)NC(=O)[C@H](Cc1c[nH]c2ccccc12)NC(=O)[C@H](Cc1c[nH]cn1)NC(=O)[C@@H]1CCC(=O)N1 ([pGlu]HWSHDWKP-NHEt) |  | 13 |  | 20 |  | 32 | 27 |  |  | 28 |  | 15 | 22 |
